Hits are enriched below; roughly 3.7% of the tested compounds scored in any of these assays.
KCNK9 inh – inhibitors of human KCNK9 two-pore domain potassium channel | B-score at 10 µM | 1.2% of 310,000 active | HEK293 KCNK9, FluxOR thallium flux fluorescence; stronger effect = lower value | Q9NPC2;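 active = ratio B-score over 3 SD below the library mean, with starting fluorescence within 5 SD of its mean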;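 note: negative B-score means less thallium flux so channel inhibition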
Target sequence (Q9NPC2 whole entry, looked up, the tested form may be a part): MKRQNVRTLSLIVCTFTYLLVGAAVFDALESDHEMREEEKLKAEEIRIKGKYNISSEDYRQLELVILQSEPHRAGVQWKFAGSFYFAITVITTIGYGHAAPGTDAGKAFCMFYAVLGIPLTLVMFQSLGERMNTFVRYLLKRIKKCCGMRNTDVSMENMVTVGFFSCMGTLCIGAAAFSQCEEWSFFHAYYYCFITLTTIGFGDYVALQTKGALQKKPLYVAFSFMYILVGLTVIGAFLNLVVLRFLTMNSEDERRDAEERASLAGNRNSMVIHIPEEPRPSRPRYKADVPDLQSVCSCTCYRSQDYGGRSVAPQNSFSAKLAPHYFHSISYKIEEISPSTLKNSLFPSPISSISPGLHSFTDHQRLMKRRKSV
KCNQ1 act – potentiators or activators of human KCNQ1 potassium channel | P51787 | CHO-K1 KCNQ1, thallium flux FluxOR fluorescence; stronger effect = higher value | B-score at 10 µM | 0.35% of 310,000 active | AID 2648;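 active = fluorescence ratio B-score, a plate-corrected score, at least three library SD, with initial intensity B-score within 5 SD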
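Schedule – 37 °C overnight plating, 90-min dark dye load, 20-min compound pretreatment · System – stable KCNQ1 CHO-K1 line · Probe or stimulus – thallium- and potassium-containing depolarizing buffer · Measured by – kinetic FluxOR fluorescence, 10 s baseline plus 110 s post-stimulus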
KCNQ1 block – inhibitors of human KCNQ1 potassium channel; CHO-K1 KCNQ1, FluxOR thallium flux fluorescence; stronger effect = higher value; P51787; B-score at 10 µM; 1.3% of 310,000 active;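 active = compounds whose thallium flux B-score, printed positive for inhibition, exceeds three library SD while starting fluorescence stays within three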;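 note: channel opened by potassium depolarization with thallium stimulus after 20 min compound exposure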
KCNK3 inh – human KCNK3 channel inhibition, primary screen. O14649. AID 602410. B-score at 10 µM. 0.84% of 340,000 active. CHO-KCNK3 thallium flux, FluxOR fluorescence; stronger effect = lower value;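 active = B-score under library mean minus 4 SD, starting fluorescence ratio at most library mean plus 5 SD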;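 note: more negative B-score means stronger inhibition of thallium flux through KCNK3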
Kir21 block – Kir2.1 (mouse) channel inhibition; P35561; HEK293-Kir2.1, FluxOR thallium flux fluorescence; stronger effect = lower value; B-score at 10 µM; 0.85% of 310,000 active;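 active = fluorescence ratio B-score at or below minus 3 SD of library scores, with starting-brightness B-score within 2 SD, cut at about -4.2 in these data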;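 note: channel flux triggered by added potassium and thallium sulfate stimulus; B-score of peak minus minimum fluorescence over baseline after thallium stimulus; more negative B-score means stronger Kir2.1 block with less thallium influx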
hERG protect – compounds protecting human hERG from proarrhythmic drug block | Q12809 | CHO-hERG, FluxOR thallium flux, dofetilide IC70 present | activation (rescue from dofetilide block), less the hit threshold, % at 10 µM | 0.51% of 310,000 active | AID 1511;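 active = activation above the mean of controls blocked by dofetilide plus 5 SD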;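 note: thallium influx through hERG after potassium depolarization seen as dye fluorescence rise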
KCNK3 inh conf – confirmation of human KCNK3 two-pore domain potassium channel inhibitors; shares compounds with KCNK3 inh; CHO-KCNK3 thallium flux, FluxOR fluorescence; 0% buffer, 100% carvedilol maximal block; ratio percent of control, % at 10 µM; 99% of 2,400 active; AID 651638;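 active = ratio percent of control, averaged over triplicates, above buffer control mean plus 5 SD, cut at about 64% in these data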;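 note: ratio is the fluorescence rise from min to max over baseline after thallium stimulus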
KCNK3 uninduced – KCNK3 inhibitor counter-screen hit in non-induced cells; shares compounds with KCNK3 inh; non-induced KCNK3 parental cells, FluxOR thallium flux; stronger effect = lower value; thallium flux ratio (lower = more inhibition) at 10 µM; 40% of 2,400 active; AID 651747;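 active = thallium flux ratio, averaged over three wells, more than 5 SD below the buffer control mean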;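 note: host cells are CHO cells without KCNK3 induction; ratio is peak minus trough fluorescence over baseline then normalized to buffer controls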
The depositor's hits bear a star; i = inactive; . = no result shown.

SMILES	KCNK9 inh	KCNQ1 act	KCNQ1 block	KCNK3 inh	Kir21 block	hERG protect	KCNK3 inh conf	KCNK3 uninduced
COc1ccc(N2CCN(c3ccc(C(=O)O)cc3[N+](=O)[O-])CC2)cc1	i	i	i	i	0.56	-10	.	.
COc1cc(NC(=O)c2ccccc2Cl)c2ncccc2c1	i	i	i	-9.1*	-0.02	-3	119*	0.15*
c1ccc(CNc2ncnc3scc(-c4cccs4)c23)nc1	i	i	i	-11*	-0.2	-33	118*	i
O=C(CSc1nc2ccccc2c(=O)n1Cc1ccco1)c1ccc(F)cc1	i	i	i	-9.6*	0.88	-10	112*	i
Cc1cc(Br)ccc1OCC(=O)NNC(=O)Cc1ccccc1	i	i	i	i	1.4	-7	.	.
C=CCOC(=O)C1=C(C)NC(=O)NC1c1cn(-c2ccccc2)nc1-c1cccs1 (stereo unspecified)	i	i	i	-9.2*	1.6	-8	120*	0.15*
Nc1ccc2c3c(cccc13)C(=O)N(c1ccccc1)C2=O	i	i	i	i	-5.6	-42	.	.
COc1ccc2c(c1)C(c1cccs1)=NNC(c1ccncc1)=N2	i	i	i	-8.8*	-0.02	-9	66*	i
CSc1ccc(CNC(=O)CCn2ccc3cc(S(=O)(=O)N4CCCC4)ccc32)cc1	i	i	i	-9.9*	-0.84	-5	119*	0.16*
C=CCc1cc(C)ccc1OCCCC(C(=O)OCC)C(=O)OCC	i	i	i	-12*	-1.2	-9	101*	i
Oc1ccccc1/C=N/Nc1cccc2cccnc12	i	i	i	-11*	-1.1	-9	98*	i
CC(C)CC(c1nnnn1Cc1ccco1)N1CCN(c2cccc(Cl)c2)CC1 (stereo unspecified)	i	i	i	-10*	-0.43	-5	126*	i
O=C(c1cc([N+](=O)[O-])ccc1Cl)N1CCN(c2ccccc2)CC1	i	i	i	i	2	-4	.	.
COc1ccccc1N1CCN(Cc2cc(=O)c(OCC(=O)NC(C)C)co2)CC1	i	i	i	i	-1.6	-1	.	.
CC(=O)N(C1=C(Cl)C(=O)c2ccccc2C1=O)C1CCCCC1	-6.9*	i	i	-12*	-2.8	-38	140*	0.087*
COc1cccc(NC(=O)N2CCN(c3nc(-c4cccc(OC)c4)cs3)CC2)c1	i	i	i	i	2	-16	.	.
COc1c(C(=O)Nc2ccc(Br)cn2)ccc2ccccc12	-7.2*	i	i	-11*	1.2	-2	97*	0.16*
Cc1nn(-c2ccc(Cl)c(Cl)c2)c(=O)c2ccccc12	i	i	i	-11*	2.5	-3	105*	i
COC(=O)C1=C(C)N=C2SC(C)C(=O)N2C1c1cccs1 (stereo unspecified)	i	i	i	-12*	0.77	-5	0	i
Cc1ccc([N+](=O)[O-])c(OCCCN2CCCCCC2)c1	i	i	i	i	0.63	-1	.	.
COC(=O)c1c(C)nc2nonc2c1N	i	i	i	i	1.2	-15	.	.
Cn1/c(=N/NC(=O)c2ccccc2F)sc2ccccc21	i	i	i	i	-0.26	-8	.	.
CCc1ccccc1N(C)S(=O)(=O)c1ccc(-c2cc(C)no2)s1	i	i	i	-9.9*	0.97	-6	113*	i
CC1CC(C)CN(CCCNC(=O)c2csc3c2CCCC3)C1 (stereo unspecified)	i	i	i	i	-0.12	-13	.	.
O=c1oc(-c2ccccc2)nc2c1C1(CCCCC1)Cc1ccccc1-2	i	i	i	i	-0.03	-8	.	.
SMILES	KCNK9 inh	KCNQ1 act	KCNQ1 block	KCNK3 inh	Kir21 block	hERG protect	KCNK3 inh conf	KCNK3 uninduced
Cc1ccc(C)n1-n1cnc2sc3c(c2c1=O)CCC3	i	i	i	i	-0.5	-6	.	.
Cc1cccc2c(=O)c(Br)c(C)n(Cc3ccccc3)c12	-7.8*	i	i	-8.9*	-0.43	-12	105*	i
COc1cc(NC(=O)COc2cc(O)c3c(c2)OC(C)(C)CC3=O)cc(OC)c1	i	i	i	i	-0.08	-5	.	.
COc1ccccc1CN(C)CC(=O)Nc1ccccc1-c1ccccc1	i	i	i	-8.8*	1.2	-22	116*	0.14*
COC(=O)c1cc(NC(=O)c2cc(-c3ccccc3Cl)oc2C(F)(F)F)ccc1N1CCOCC1	i	i	8*	-11*	-0.62	-13	84*	0.12*
COc1cc(CN(C)CC2CCCN(CCc3ccc(F)cc3)C2)c(Cl)cc1O (stereo unspecified)	i	i	i	-9.6*	0.83	-9	80*	i
C=CCn1c(SCC(N)=O)nc2sc3c(c2c1=O)CCC3	i	i	i	i	2.2	1	.	.
CCOc1cccc(C(=O)Nc2cccc(-c3nnc(-c4ccccc4)o3)c2)c1	i	i	i	-11*	-1.8	-3	121*	0.14*
Cc1ccc2ccc[n+](Cc3ccccc3)c2c1	i	i	i	i	-0.62	-6	.	.
Cc1ccccc1OCc1nc(-c2ccc(Br)o2)no1	i	i	i	-12*	-1.2	-2	98*	i
Cc1ccc(C(=O)CSc2cc(C)nc(SCC(=O)c3ccccc3)n2)cc1	i	i	i	-9*	-0.44	-8	112*	i

Assay outcomes from PubChem BioAssay.
